Test results: ChEMBL document CHEMBL3596100, “The synthesis and biological activity of novel anthracenone-pyranones and anthracenone-furans” (Bioorg Med Chem, 2015)

Columns and labels:
A-431 = experiment: Growth inhibition of human A431 cells after 72 hrs by MTT assay; format: functional; conditions: A-431, 72 h
Outline: (§1)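 Cells kept in DMEM with 10% FBS, glutamine, penicillin/streptomycin at 37 °C, 5% CO2; plated in duplicate at 2500–4000 cells/well, dosed 24 h later during log growth. After 72 h drug exposure, MTT read at 540 nm. […] Assays in triplicate, standard error reported.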

[1] = Growth inhibition of human BE(2)-C cells after 72 hrs by MTT assay; format: functional; outline: as §1
MCF7 = experiment: Growth inhibition of human MCF7 cells after 72 hrs by MTT assay; format: functional; conditions: MCF7, 72 h; outline: as §1
DU-145 = experiment: Growth inhibition of human DU145 cells after 72 hrs by MTT assay; format: functional; conditions: DU-145, 72 h; outline: as §1
A2780 = experiment: Growth inhibition of human A2780 cells after 72 hrs by MTT assay; format: functional; conditions: A2780, 72 h; outline: as §1
[2] = Growth inhibition of mouse SMA cells after 72 hrs by MTT assay; format: functional; outline: as §1
[3] = Growth inhibition of human SJ-G2 cells after 72 hrs by MTT assay; format: functional; conditions: SJ-G2, 72 h; outline: as §1
[4] = Growth inhibition of human MIA cells after 72 hrs by MTT assay; format: functional; outline: as §1
[5] = Growth inhibition of human U87 cells after 72 hrs by MTT assay; format: functional, U-87MG ATCC; conditions: U-87 MG; outline: as §1
HT-29 = experiment: Growth inhibition of human HT-29 cells after 72 hrs by MTT assay; format: functional; conditions: HT-29, 72 h; outline: as §1
[6] = Growth inhibition of human H460 cells after 72 hrs by MTT assay; format: functional; conditions: NCI-H460, 72 h; outline: as §1

Compound	GI50 (A-431) [µM]	GI50 [1] [µM]	GI50 (MCF7) [µM]	GI50 (DU-145) [µM]	GI50 (A2780) [µM]	GI50 [2] [µM]	GI50 [3] [µM]	GI50 [4] [µM]	GI50 [5] [µM]	GI50 (HT-29) [µM]	GI50 [6] [µM]
CC(=O)c1cc2c(C)cc3c(c2o1)C(=O)c1c(OC(C)C)cccc1C3=O	5.8	4.6	3.5	1.9	5	2.3	2.2	9.7	8.4	9.7	17
Cc1cc2c(c3oc(=O)c(C(C)(C)O)cc13)C(=O)c1c(OC(C)C)cccc1C2=O	19	27	20	40	28	30	14	23	30	30	22
CCC(C)(O)c1cc2c(C)cc3c(c2oc1=O)C(=O)c1c(OC(C)C)cccc1C3=O (stereo unspecified)	15	22	16	26	19	23	9	14	25	11	16
Cc1cc2c(c3oc(CCCC#N)cc13)C(=O)c1c(O)cccc1C2=O	13	0.99	4.7	0.46	6.5	5.4	32	2.6	11	1.9	15
CCCCCCc1cc2c(C)cc3c(c2o1)C(=O)c1c(O)cccc1C3=O	18	21	15	25	12	9.3	32	13	25	17	17
Cc1cc2c(c3oc(=O)cc(CCCCl)c13)C(=O)c1c(OC(C)C)cccc1C2=O	12	27	8.8	24	12	16	27	17	12	24	25
Cc1cc2c(c3oc(CCCC#N)cc13)C(=O)c1c(OC(C)C)cccc1C2=O	9.8	23	5.9	7.7	6.4	10	8.4	10	6.1	11	9.4
CCc1cc(=O)c2c(C)cc3c(c2o1)C(=O)c1c(OC(C)C)cccc1C3=O	5.7	2.2	4.3	1.9	5.8	3.9	16	3.4	8.7	4.8	6.9
CCCc1cc(=O)c2c(C)cc3c(c2o1)C(=O)c1c(O)cccc1C3=O	1.6	1.8	1.8	1.2	2.4	1.5	1.7	1.7	2.8	3.2	1.4
Cc1cc2c(c3oc(C(C)O)cc13)C(=O)c1c(O)cccc1C2=O (stereo unspecified)	9	19	21	28	7.3	12	17	15	20	13	17
Cc1cc2c(c3oc(CCC(F)(F)F)cc(=O)c13)C(=O)c1c(O)cccc1C2=O	0.51	0.2	0.28	0.29	0.34	0.48	0.49	0.28	2.9	0.94	0.87
Cc1cc2c(c3oc(=O)c(CCCCl)cc13)C(=O)c1c(OC(C)C)cccc1C2=O	17	33	19	20	21	19	15	20	16	15	19
Cc1cc2c(c3oc(C(=O)c4ccccc4)cc13)C(=O)c1c(OC(C)C)cccc1C2=O	1.77	0.83	1.1	0.95	2.1	2.2	36	1.7	2.3	1.4	2.9
CCc1cc(=O)c2c(C)cc3c(c2o1)C(=O)c1c(OC)cccc1C3=O	5.7	4.1	4.1	4.8	5.3	6.5	4.3	5.4	14	4.5	4.8
Cc1cc2c(c3oc(C(C)O)cc13)C(=O)c1c(OC(C)C)cccc1C2=O (stereo unspecified)	19	20	24	28	16	29	14	19	35	24	17
Cc1cc2c(c3oc(=O)c(CCCC#N)cc13)C(=O)c1c(O)cccc1C2=O	12	11	12	3.2	10	9.8	22	15	11	14	9
Cc1cc2c(c3oc(=O)c(C(C)(C)C)cc13)C(=O)c1c(OC(C)C)cccc1C2=O	17	33	14	29	12	12	12	12	17	13	20
CCCc1cc2c(C)cc3c(c2o1)C(=O)c1c(O)cccc1C3=O	2.3	0.88	2.2	0.86	1.5	1.3	1	1.7	6.6	1.2	3.1
CCCCCC(=O)c1cc2c(C)cc3c(c2o1)C(=O)c1c(OC(C)C)cccc1C3=O	1.4	0.75	2	0.85	2.3	1.8	4.2	1.1	4.2	0.88	6.8
CCCCc1cc(=O)oc2c3c(cc(C)c12)C(=O)c1cccc(OC(C)C)c1C3=O	20	13	15	11	9.5	12	13	13	14	18	19
Cc1cc2c(c3oc(CCCCl)cc13)C(=O)c1c(O)cccc1C2=O	0.59	0.38	0.66	0.44	0.45	0.69	37	0.55	0.97	1.9	1.9
